Assay outcomes (PubChem BioAssay)
A selection: hits, their analogues and other compounds. The true share with any hit is near 2.1%.
cardiac RTF act = cardiac RTF calcium sensitivity activators, primary screen, biochemical, IANBD-TnC fluorescence, EC20 calcium; Troponin I, cardiac muscle (Homo sapiens) + Troponin T, cardiac muscle (Homo sapiens) + …; IANBD-labeled TnC RTF fluorescence at EC20 calcium; 0% EC20 calcium, 100% full calcium; activation, % at 7.2 µM; actives 0.24% (n = 340,000);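 active = activation above the mean over all tested compounds plus 3 SD, cut at about 30% in these data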;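 note: rise in fluorescence read as greater calcium sensitivity of cardiac thin filaments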
Cardiac RTF inh = cardiac RTF calcium sensitivity inhibitors, primary screen, biochemical, IANBD-TnC fluorescence, EC70 calcium; actives 0.12% (n = 340,000); inhibition, % at 7.15 µM; IANBD-labeled cardiac RTF, Ca2+ fluorescence;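 active = inhibition above the mean inhibition of all tested compounds plus 3 SD, cut at about 17% in these data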;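 note: assay run at fixed EC70 calcium of 1.6 mM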
UCH37 DUB inh = inhibitors of human UCH37 deubiquitinase, primary screen, biochemical, Ub-AMC cleavage, fluorescence. inhibition, % (concentration not given with the values). Ubiquitin carboxyl-terminal hydrolase isozyme L5 (Homo sapiens), Q9Y5K5. purified proteasome/UCH37. AID 588478, 2011. actives 0.33% (n = 330,000);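 active = mean inhibition over replicate wells above about 20%, limit read from the data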
Target sequence (Q9Y5K5 whole entry, looked up): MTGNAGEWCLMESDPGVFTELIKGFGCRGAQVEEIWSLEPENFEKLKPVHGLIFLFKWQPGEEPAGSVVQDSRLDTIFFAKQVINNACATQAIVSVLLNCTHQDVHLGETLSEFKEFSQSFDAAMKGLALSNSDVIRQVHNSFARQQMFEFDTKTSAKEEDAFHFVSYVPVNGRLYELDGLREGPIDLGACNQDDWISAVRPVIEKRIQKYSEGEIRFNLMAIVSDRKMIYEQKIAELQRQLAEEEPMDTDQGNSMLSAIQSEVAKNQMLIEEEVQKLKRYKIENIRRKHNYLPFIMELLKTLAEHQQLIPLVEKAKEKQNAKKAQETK
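Material: human UCH37 enzyme supplied as purified proteasome complex. Measure: % inhibition of Ub-AMC cleavage fluorescence. Medium: pH 7.4 Tris-HCl (50 mM) with ovalbumin, ATP-MgCl2, DTT. Times: 30 min preincubation with enzyme, 25 min cleavage at room temperature. Detection: AMC fluorescence intensity at 355/460 nm.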
Efflux pump mplx = inhibitors of Candida efflux pumps in yeast, primary screen, S. cerevisiae, Nile Red, multiplex; S. cerevisiae Candida pump triplex; inhibition, % at 10 µM; actives 0.44% (n = 330,000); AID 485275, 2010;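 active = plate passing quality check with inhibition over a set limit, or well fluorescence over plate mean plus 4 SD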;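 note: Nile Red retained in pooled yeast measured as flow cytometry median fluorescence; higher means more Nile Red kept so more efflux inhibition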
Mot1-301 SUMO = yeast Mot1-301 growth rescue at high temperature, primary screen, SUMOylation pathway inhibitor project, S. cerevisiae, ATP luminescence, 38.5C | S. cerevisiae Mot1-301 growth rescue; percent above DMSO median, 100 means doubled | growth rescue, % at 18.8 µM | actives 1% (n = 320,000);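 active = every valid replicate shows activation above 250% relative to neutral control wells; inactive = the rest, any valid replicate at or below 250%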
ARNT-TACC3 inh = disruptors of ARNT/TACC3 protein interaction, primary screen, biochemical, AlphaScreen, single concentration; AlphaScreen His-ARNT PAS-B/GST-TACC3 binding, luminescence; TACC3 fragment carries E629A point mutation; Transforming acidic coiled-coil-containing protein 3 (Homo sapiens), Q9Y6A5; actives 0.66% (n = 390,000); AID 623870, 2012; inhibition, % at 9.99 µM;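 active = mean inhibition of replicates at least 50% and at least half of replicates each reaching 50%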
Numbers stand for hits; i = inactive; nt = no result given; + = active, no number.

SMILES | cardiac RTF act | Cardiac RTF inh | UCH37 DUB inh | Efflux pump mplx | Mot1-301 SUMO | ARNT-TACC3 inh
CN(C)C=Nc1ncc(C(=O)c2ccc(-c3ccccc3)cc2)s1 | nt | nt | i | nt | nt | nt
Cc1cc(C)nc(N=C(N)Nc2cccc([N+](=O)[O-])c2)n1 | nt | nt | i | nt | nt | nt
COc1ccc(OC)c(C(c2nnnn2C2CCCC2)N2CCN(c3ccccc3)CC2)c1 (stereo not drawn) | i | i | i | i | i | i
O=C(CC(=O)NC1CCCCC1)NN=Cc1ccccc1F | nt | nt | i | nt | nt | nt
CCN(CC)S(=O)(=O)c1ccc(N2CCCC2)c(C(=O)OCC(=O)N2CCCC2)c1 | i | i | i | i | i | i
c1ccc2nc(N3CCCC3)c(N3CCCCC3)nc2c1 | i | i | i | nt | nt | i
CC(C)(C)c1cc(C(=O)NN=Cc2ccncc2)n[nH]1 | nt | nt | i | nt | nt | nt
CC(CCC(C)C)=NNC(=S)NCc1ccccc1 | nt | nt | i | nt | nt | nt
Cc1ccc(C(=O)Cc2ccccc2)cc1 | i | i | i | nt | nt | i
C(=Nn1cnnc1)c1ccc2c(c1)OCO2 | nt | nt | i | nt | nt | nt
O=C(CCNC(=O)c1ccccc1Cl)Nc1ccc(Br)c(C(F)(F)F)c1 | i | i | 23.9 | i | i | i
CC(C)NC(=S)Nc1c(N)[nH]c(=O)[nH]c1=O | i | i | i | i | 342.5 | i
COc1cc(/C=N/NC(=O)c2cc[n+]([O-])cc2)ccc1O | i | i | nt | i | i | 77
O=C1NCC2=C1C(c1ccc(Br)cc1)Nc1ccccc1N2 (stereo not drawn) | i | i | i | i | i | +
CCOC(=O)/C=C(\C)Sc1cc(=O)oc2ccccc12 | i | i | i | i | i | i
c1cn(CCCNC2=NCCCCC2)cn1 | i | i | i | i | i | 97
O=c1oc2ccccc2c(O)c1Sc1c(O)c2ccccc2oc1=O | i | i | i | nt | nt | 76
COc1ccc(NC(=O)CN(C)C(=O)c2c(-c3c(F)cccc3Cl)noc2C)cc1 | i | i | i | i | 688 | i
CS/C(N)=N/N=Cc1cc(C)ccc1O | nt | nt | i | nt | nt | nt
CCNc1nc(NCC)n2c(SCC(=O)O)nnc2n1 | i | i | 34 | i | i | i
Cc1cc(=O)[nH]c(NN=Cc2cccc([N+](=O)[O-])c2)n1 | nt | nt | i | nt | nt | nt
Cc1nc2ccccc2n1CCc1nc2c3ccccc3nc(SCC#N)n2n1 | nt | nt | i | i | nt | nt
CC/C(C)=N/Nc1cccc([N+](=O)[O-])c1 | i | i | nt | i | 275 | i
CC(C)CNC(=O)C(=O)NCc1ccccn1 | i | i | i | i | 315 | i
Cc1ccc(C(=O)Sc2cccccc2=O)cc1 | i | i | i | i | i | 57
SMILES | cardiac RTF act | Cardiac RTF inh | UCH37 DUB inh | Efflux pump mplx | Mot1-301 SUMO | ARNT-TACC3 inh
COCCCNC(=S)N/N=C/c1ccccc1O | i | i | nt | i | i | 64
O=C(O)c1cnn(-c2ccccc2)c1-c1ccncc1 | i | i | i | i | 321.8 | i
O=C(CS(=O)(=O)c1ccccc1)Nc1ccc(Cl)cn1 | i | i | i | i | i | i
Cc1ccc(C(C)NC(=O)c2cccs2)cc1 (stereo not drawn) | i | i | i | i | i | i
CC1CCCCC1NC(=O)COC(=O)c1c2c(nc3ccccc13)/C(=C/c1ccco1)CC2 (stereo not drawn) | i | i | i | i | i | i
CCOC(=O)N1CCN(S(=O)(=O)c2ccc(OCC(=O)OC)c(Cl)c2)CC1 | i | i | i | i | 286.7 | i
CCN(CC)S(=O)(=O)c1ccc(NN=Cc2cc(OC)ccc2O)nc1 | nt | nt | i | nt | nt | nt
Cc1ccc(C(=O)c2c(C)oc3c2C(=O)C(=O)c2ccccc2-3)cc1 | i | i | 42 | i | i | nt
CCc1ccc(Nc2n[n+](-c3ccccc3)c(-c3ccc(N(CC)CC)cc3)s2)cc1 | 33 | i | i | i | i | i
CCOC(=O)N1CCN(C(=O)COc2cc(=O)n(CC)c3ccccc23)CC1 | i | i | i | i | i | i
C/C=C/c1ccc(OC(C)=O)c(OC)c1 | i | i | i | i | i | 20.2
COc1ccc(C(CC2OC(=O)c3ccccc32)=NNC(N)=O)cc1 (stereo not drawn) | nt | nt | i | nt | nt | nt
CC(C)(C)C(=O)NC(=S)N1CCCC1 | i | i | i | i | i | i
Cc1ccc(C=NNC(=O)CNC(=O)c2ccc(S(=O)(=O)N(C)C)cc2)cc1 | nt | nt | i | nt | nt | nt
CC1(C)SC(=S)N(/N=C/c2ccccc2O)C1N(O)C(=O)Nc1ccccc1 (stereo not drawn) | i | i | nt | i | i | 48.5
CC(C)(C)c1ccc(NC(=O)COC(=O)c2ccc([N+](=O)[O-])s2)cc1 | i | i | i | i | i | i
Cc1ccsc1/C=N/Nc1ncnc2nc[nH]c12 | i | i | nt | i | i | 58
O=C(/C=C/Sc1ccccc1)c1ccc(Cl)cc1 | i | i | i | i | i | i
Cc1ccc(CCC(=O)Nc2cc(Cl)ccc2Cl)o1 | 39.2 | i | i | i | i | i
COC(=O)c1ccc(NC(=O)C2CCN(C(=O)c3cc(OC)c(OC)c(OC)c3)CC2)cc1 | i | i | i | i | 336 | nt
Cc1ccc(C)c(OCC(=O)NN=Cc2ccsc2)c1 | nt | nt | i | nt | nt | nt
CCCCc1ccc(NC(=O)CSc2nc(=O)n(CCCN3CCOCC3)c3c2CCC3)cc1 | i | i | i | i | 536 | i
COc1cccc(C=NNC(=O)c2c(C)nc3ccc(Br)cn23)c1 | nt | nt | i | nt | nt | nt
COc1ccc(C=NNC(=O)/C(=C\Nc2nccc(C)n2)NC(=O)c2ccccc2)cc1 | nt | nt | i | nt | nt | nt
COc1cccc(C=Nn2c(COc3ccccc3)n[nH]c2=S)c1O | nt | nt | i | nt | nt | nt
SMILES | cardiac RTF act | Cardiac RTF inh | UCH37 DUB inh | Efflux pump mplx | Mot1-301 SUMO | ARNT-TACC3 inh
COc1ccc([C@H]2CC(=O)C=C(c3ccc4ccccc4c3)C2)cc1OC | i | i | i | i | i | i
CC1(OC(=O)c2cccs2)C(=O)C=C2C=C3CCCN3C=C2C1=O (stereo not drawn) | i | i | i | i | i | 8.4
Cc1cc(S(=O)(=O)c2ccc([N+](=O)[O-])cn2)ccc1Br | i | i | i | i | 379 | i
Cc1onc(-c2c(Cl)cccc2Cl)c1C(=O)NNc1ccccc1 | i | i | i | i | 318 | i
Cc1c(NC(=S)NN=C/C=C/c2ccccc2)c(=O)n(-c2ccccc2)n1C | nt | nt | i | nt | nt | nt
OC(CNCc1ccccn1)c1ccccc1 (stereo not drawn) | i | i | i | i | i | 48.4
COc1cc(C=NNc2ccc(S(=O)(=O)Nc3ccccc3C(=O)O)cc2[N+](=O)[O-])ccc1O | i | i | 22 | i | i | i
C#CCOCCOCCOCCNc1nc(N2CCN(C(=O)C([C@@H](C)O)n3cc([C@@H](N)CCCCN)nn3)CC2)nc(N2CCN(C(=O)[C@H](CO)n3cc([C@@H](N)C(C)C)nn3)CC2)n1 (stereo partly drawn) | i | i | i | i | i | i
CCN(CC)c1ccc(/C=N/Nc2nc(C)cc(=O)[nH]2)c(O)c1 | i | i | nt | i | i | 64
